In one data set the test system is LNCaP. The experiment in a line: Prostate cancer cell growth in vitro, LNCaP. In kind it is cell-based. As to conditions: data not shown.
The subject of a further data set is PC-3. The data set is described as follows: Prostate cancer cell growth in vitro, PC-3. Type of data set: cell-based. The note with it: data not shown.
A short description of a further data set: Rat formalin test. As to conditions: 30 mg/kg PO two hours before subplantar formalin; vs vehicle; p<0.05. In kind it is in vivo. Summed up: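 SD rats received test compound at 30 mg/kg or vehicle (0.5% HPMC/1% Tween 80/2.5% DMSO) orally, 2 h before subplantar formalin (0.05 mL, 1%). Hind paw licking time was recorded at 5-minute intervals for 30 minutes, covering the acute and inflammatory phases. Data are the average of two independent experiments with six rats per group per trial.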

The nature of data set [1]: Spontaneous guarding and flinching in prostate model of bone cancer. Type of data set: in vivo, mouse. The note with it: 30 mg/kg/day in chow from day 14; days 56 and 63; vs vehicle; 2-min observation.
For data set [2], the system named is GFP-transfected ACE-1 cells. The data set is described as follows: Prostate cancer cells in vitro growth assay, GFP-transfected ACE-1. In kind it is cell-based, canine. As to conditions: for effect on cell growth (sensitivity): three day growth assay in vitro. Summed up:
(§1)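 Cells were seeded at 3000 cells/well and allowed to adhere overnight at 37°C, 5% CO2. Test compound or staurosporine was prepared as an 8-point, 3-fold DMSO series from a 10 mM stock, giving a final 500-fold dilution of stocks, in triplicate. After 3 days, growth was measured by CellTiter-Glo luminescence, normalised to the DMSO signal (% control), and IC50 was fitted against concentration.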

The nature of data set [3]: Radiographic assessment of tumor-induced bone remodeling. Type of data set: in vivo, mouse. Summed up: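 In the femoral ACE-1 tumor model, compound-formulated chow (average 30 mg/kg/day) or control chow was given ad libitum from day 14 to study end, n=8/group. Radiographs were taken from day 14 and then every 7 days. In blinded analysis, bone lying outside the normal femur diameter (defined from naïve/sham mice) was traced with a mm-calibrated free-form tool. Mean area was calculated per group.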

The subject of data set [4] is CD68+ macrophages and osteoclasts. The data set is described as follows: CD68+ cells in tumor-bearing bone sections. Type of data set: in vivo, mouse. Put shortly: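 Mice received intramedullary femoral injection of GFP+ ACE-1 prostate cancer cells. From day 14 they were given test compound in chow (average 30 mg/kg/day) or control chow ad libitum, n=8/group. At day 65, 20 μm decalcified frozen bone sections were stained with rat anti-mouse CD68 (1:2,000), Cy3 secondary and DAPI. Two 400X confocal images were taken per section from three sections per animal, in GFP+ tumor areas. Blinded counts were made per μm3.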

In data set [5] the test system is Human osteoclast precursors. The experiment in a line: Osteoclast differentiation assay. In kind it is cell-based. As to conditions: six days with CSF-1 and RANKL, up to 10 μM. Put shortly:
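Human osteoclast precursors were cultured at 37°C, 5% CO2, with CSF-1 (33 ng/mL), RANKL (66 ng/mL) and test compound (up to 10 μM) or 0.2% DMSO for 6 days. After a medium change, cells were incubated 1 more day. Supernatant acid phosphatase (TRAP5b) was read at 405 nm. Results are expressed as percent inhibition relative to vehicle with or without CSF-1, from six independent experiments.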

The subject of data set [6] is ACE-1 prostate cancer cells. The experiment in a line: Radiographic number of cancer cell colonies and overall tumor burden. Type of data set: in vivo, mouse. Summed up:
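In the same chow-dosing femoral tumor model, radiographs of tumor-bearing femurs were analysed blind. Images were split into distal and proximal halves and enlarged. Each colony was numbered and traced, defined as a radio-translucent area bounded by radio-opaque woven bone. Colony number per region and total tumor area per femur were recorded, then averaged per treatment group.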

In another data set the test system is parental ACE1 cells. The experiment in a line: Prostate cancer cells in vitro growth assay, parental ACE1. In kind it is cell-based, canine. As to conditions: for effect on cell growth (sensitivity): three day growth assay in vitro. Summed up: as §1
For data set [7] the following is noted: ref [4],[16],[19]; cited from earlier work.
Where [8] appears, read: three day growth assay, CellTiter-Glo.
Setting [9] is: sustained administration 30 mg/kg/day in chow.
The mark [10] stands for this setting: 30 mg/kg/day in chow, distal and proximal ends of femur, vs vehicle, p<0.05.

Data on 3 compounds can be found in publication PMC4545688 (Pain, 2015).

SMILES strings stand for the structures. Bounds are passed on as bounds.

For the compound `FC(F)(F)c1ccc(CNc2ccc(Cc3c[nH]c4ncc(Cl)cc34)cn2)cn1` [PLX3397], the “effect on prostate cancer cell growth” value in the data set on LNCaP and in the data set with PC-3 was “did not affect” in each case. Also, in “Rat formalin test”, the “hind paw licking time, acute phase (0–5 minutes)” value is “analgesic effects”. For the same compound, the “hind paw licking time, inflammatory phase (10–30 minutes)” value in “Rat formalin test” is given as “analgesic effects”. The “time spent guarding tumor-bearing limb” value in data set [1] is “reduced”. Moreover, the “concentration up to which no effect on cell growth (not sensitive)” value (in data set [2] (setting [8]); with parental ACE1 cells (setting [8])) was greater than 10 µM throughout. The “extra-periosteal bone formation (periosteal reaction area)” value in data set [3] (30 mg/kg/day in chow from day 14, days 14–63, vs vehicle, p<0.05) was “significantly reduced”. Besides, in data set [3] (30 mg/kg/day in chow, vs prostate cancer + vehicle), the “overall radio-opacity of tumor-bearing femur” value is listed as “increase”. For the same compound, in data set [3] (setting [9]), the “attenuation of tumor-induced bone remodeling” value was “approximately 50%”. Besides, the “viability of cancer cells in tumor cell colony” value in data set [4] (GFP+ prostate cancer cells in bone sections, day 65) is “little effect”. Besides, the “number of CD68+ cells per tissue volume” value in data set [4] (day 65 post-tumor cell injection, chronic treatment, vs vehicle, p<0.05) is “significantly reduced”. In addition, the “osteoclast differentiation (acid phosphatase activity, TRAP5b)” value in data set [5] was “inhibited”. In addition, in data set [6] (setting [10]), the “number of cancer cell colonies” value is “significantly reduced”. For the same compound, the “total tumor burden area” value in data set [6] (setting [10]) is listed as “significantly reduced”. Also, in data set [6] (setting [9]), the “attenuation of disease progression” value is “approximately 50%”. The “effect on cell growth (sensitivity)” value in the data set on parental ACE1 cells is listed as “did not affect”. Besides, the “crossing of the blood brain barrier” value in data set [7] was “does cross the blood brain barrier”.
As for `Cn1c(=O)n(-c2ccc(C(C)(C)C#N)cc2)c2c3cc(-c4cnc5ccccc5c4)ccc3ncc21` [BEZ-235, reference compound], the “effect on cell growth (sensitivity)” value (in data set [2]; with parental ACE1 cells) was “sensitive” in each case.
As to `CN[C@@H]1C[C@H]2O[C@@](C)([C@@H]1OC)n1c3ccccc3c3c4c(c5c6ccccc6n2c5c31)C(=O)NC4` [staurosporine, reference compound], the “effect on cell growth (sensitivity)” value (in data set [2]; in the data set on parental ACE1 cells) was “sensitive” in each case.
